{"source": "paper PMC9588736", "about": "(Cell chemical biology, 2022)", "key": {"KEAP1-BRD4BD2": {"target": "KEAP1-BRD4BD2 (Homo sapiens, UniProt O60885+Q14145)", "sequence (Q14145 321-609 limits assumed, other chains not shown)": "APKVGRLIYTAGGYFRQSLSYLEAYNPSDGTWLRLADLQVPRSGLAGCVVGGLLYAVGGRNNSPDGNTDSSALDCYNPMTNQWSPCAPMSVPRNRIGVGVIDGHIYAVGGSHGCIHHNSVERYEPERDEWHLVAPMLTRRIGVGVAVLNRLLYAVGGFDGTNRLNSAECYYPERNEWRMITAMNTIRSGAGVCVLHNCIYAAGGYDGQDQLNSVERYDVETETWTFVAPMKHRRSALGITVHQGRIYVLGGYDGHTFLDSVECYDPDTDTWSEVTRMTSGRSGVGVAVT", "assay": "KEAP1-BRD4BD2 dimerization TR-FRET assay", "assay_type": "biochemical", "procedure,_shortened": "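TR-FRET mix: 200 nM biotinylated human BRD4BD2, 200 nM Alexa Fluor 647-labelled human KEAP1 (residues 321–609, insect-cell expressed, SpyCatcher-labelled) and 2 nM Eu-streptavidin. Buffer was 50 mM Tris pH 8.0, 200 mM NaCl, 0.1% Pluronic F-68, 0.5% BSA and 1 mM TCEP; compound was titrated. After 15 min at room temperature, excitation was 337 nm and the 665/620 nm ratio was read over thirty 200-s cycles. Mean ± SD of ≥3 technical replicates; two independent experiments.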"}, "KEAP1 [1]": {"target": "T1, KEAP1 (Homo sapiens, UniProt Q14145)", "assay": "KEAP1-NRF2 displacement TR-FRET assay", "assay_type": "binding"}, "BRD4": {"target": "BRD4 (Homo sapiens, UniProt O60885)", "assay": "Immunoblot of BRD4 degradation in MM.1S cells", "assay_type": "cell-based", "conditions": "for cellular degradation of BRD4, linker library: 16 h", "procedure,_shortened": "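MM.1S cells were treated with test compound for 16 h (24 h in the initial screen). For rescue, cells were pretreated 2 h with 10 μM KEAP1 inhibitor, 10 μM JQ1 or 1 μM MLN4924. Lysates in RIPA were BCA-normalised, run on 4–12% gels and blotted to PVDF with IRDye secondaries. BRD4 bands were quantified relative to β-actin. Two independent experiments.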"}, "OVCAR8 cells": {"test_system": "OVCAR8 cells", "assay": "Proteomics profiling of KEAP1-CRBN PROTACs", "assay_type": "cell-based, human", "conditions": "legend: MM.1S cells, 5 h, 5 μM"}, "CRBN": {"target": "CRBN (Homo sapiens, UniProt Q96SW2)", "sequence (Q96SW2 whole entry)": "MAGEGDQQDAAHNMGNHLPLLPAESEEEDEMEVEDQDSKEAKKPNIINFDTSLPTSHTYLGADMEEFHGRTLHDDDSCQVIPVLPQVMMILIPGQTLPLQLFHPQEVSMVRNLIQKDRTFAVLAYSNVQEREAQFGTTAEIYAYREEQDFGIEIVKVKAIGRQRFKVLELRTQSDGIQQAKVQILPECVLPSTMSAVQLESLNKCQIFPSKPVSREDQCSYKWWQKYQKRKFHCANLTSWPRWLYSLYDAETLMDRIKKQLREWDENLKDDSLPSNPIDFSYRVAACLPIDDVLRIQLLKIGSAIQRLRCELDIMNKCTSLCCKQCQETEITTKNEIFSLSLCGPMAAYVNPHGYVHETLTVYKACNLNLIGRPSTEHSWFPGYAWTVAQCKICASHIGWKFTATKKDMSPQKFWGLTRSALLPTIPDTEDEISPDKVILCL", "assay": "Immunoblot of CRBN in MM.1S cells", "assay_type": "cell-based"}, "KEAP1 [2]": {"target": "T1, KEAP1", "assay": "Immunoblot of KEAP1 degradation in WT and CRBN−/− MM.1S cells", "assay_type": "cell-based", "conditions": "for KEAP1 degradation in CRBN knockout cells: CRBN−/− MM.1S cells; for KEAP1 degradation in CRBN knockout cells / KEAP1 degradation in wildtype cells: 5 μM, 2-hour treatment; for KEAP1 degradation: MM.1S cells; for KEAP1 degradation in wildtype cells: wildtype MM.1S cells"}, "MM.1S cells": {"test_system": "MM.1S cells", "assay": "Antiproliferation assay", "assay_type": "cell-based", "conditions": "Homo sapiens, MM1.S, 72 h, read-out: anti-proliferative effect", "procedure,_shortened": "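MM.1S cells (RPMI, 10% FBS, 1% Pen/Strep, 37°C, 5% CO2) seeded at 10000 cells/well and grown 12 h, then exposed to test compound for 72 h. Viability read by CellTiter-Glo luminescence. Dose-response curves fitted by non-linear regression. Mean ± SEM of three technical replicates; representative of two independent experiments.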"}}, "note": "Where two headings read alike, the source gives them in different places.", "data": [{"smiles": "COc1cc(C(CC(=O)O)c2ccc(C)c(CN3C[C@@H](C)Oc4cc(CCCCCCNC(=O)C[C@@H]5N=C(c6ccc(Cl)cc6)c6c(sc(C)c6C)-n6c(C)nnc65)ccc4S3(=O)=O)c2)cc2nnn(C)c12", "note": "(mixture of isomers) [DGY-06–177, 3-(3-(((R)-7-(6-(2-((S)-4-(4-chlorophenyl)-2,3,9-trimethyl-6H-thieno[3,2-f][1,2,4]triazolo[4,3-a][1,4]diazepin-6-yl)acetamido)hexyl)-4-methyl-1,1-dioxido-3,4-dihydro-2H-benzo[b][1,4,5]oxathiazepin-2-yl)methyl)-4-methylphenyl)-3-(7-methoxy-1-methyl-1H-benzo[d][1,2,3]triazol-5-yl)propanoic acid]", "values": [{"measurement": "concentration at which KEAP1-BRD4BD2 dimerization is promoted", "setting": "KEAP1-BRD4BD2", "value": "approximately 100 nM"}, {"measurement": "IC50", "setting": "KEAP1 [1]", "value": 145, "unit": "nM"}, {"measurement": "concentration at which hook effect is exhibited", "setting": "BRD4; MM.1S cells, 24 h", "value": 5, "unit": "µM"}, {"measurement": "concentration of maximal BRD4 degradation", "setting": "BRD4; MM.1S cells, 24 h", "value": 1, "unit": "µM"}]}, {"smiles": "COc1cc(C(CC(=O)O)c2ccc(C)c(CN(C)S(=O)(=O)c3ccc(OCCCCCCNC(=O)C[C@@H]4N=C(c5ccc(Cl)cc5)c5c(sc(C)c5C)-n5c(C)nnc54)cc3)c2)cc2nnn(C)c12", "note": "(stereo partly drawn) [DGY-05–089, 3-(3-(((4-((6-(2-((S)-4-(4-chlorophenyl)-2,3,9-trimethyl-6H-thieno[3,2-f][1,2,4]triazolo[4,3-a][1,4]diazepin-6-yl)acetamido)hexyl)oxy)-N-methylphenyl)sulfonamido)methyl)-4-methylphenyl)-3-(7-methoxy-1-methyl-1H-benzo[d][1,2,3]triazol-5-yl)propanoic acid]", "values": [{"measurement": "KEAP1-BRD4BD2 ternary complex formation / dimerization", "setting": "KEAP1-BRD4BD2", "value": "did not induce ternary complex formation"}, {"measurement": "IC50", "setting": "KEAP1 [1]; read-out: IC50, KEAP1-NRF2 TR-FRET displacement", "value": 147, "unit": "nM"}, {"measurement": "BRD4 degradation", "setting": "BRD4; MM.1S cells, 24 h", "value": "failed to degrade BRD4"}]}, {"smiles": "COc1cc([C@H](CC(=O)O)c2ccc(C)c(CN3C[C@@H](C)Oc4cc(CCCCCCNC(=O)C[C@@H]5N=C(c6ccc(Cl)cc6)c6c(sc(C)c6C)-n6c(C)nnc65)ccc4S3(=O)=O)c2)cc2nnn(C)c12", "note": "[DGY-06–177-pk1, (R)-3-(3-(((R)-7-(6-(2-((S)-4-(4-chlorophenyl)-2,3,9-trimethyl-6H-thieno[3,2-f][1,2,4]triazolo[4,3-a][1,4]diazepin-6-yl)acetamido)hexyl)-4-methyl-1,1-dioxido-3,4-dihydro-2H-benzo[b][1,4,5]oxathiazepin-2-yl)methyl)-4-methylphenyl)-3-(7-methoxy-1-methyl-1H-benzo[d][1,2,3]triazol-5-yl)propanoic acid]", "values": [{"measurement": "concentration at which KEAP1-BRD4BD2 dimerization is induced", "setting": "KEAP1-BRD4BD2", "value": "~ 10 μM"}]}, {"smiles": "COc1cc([C@@H](CC(=O)O)c2ccc(C)c(CN3C[C@@H](C)Oc4cc(CCCCCCNC(=O)COc5cccc6c5C(=O)N(C5CCC(=O)NC5=O)C6=O)ccc4S3(=O)=O)c2)cc2nnn(C)c12", "note": "(stereo partly drawn) [NJH-04–086, (3S)-3-(3-(((4R)-7-(6-(2-((2-(2,6-dioxopiperidin-3-yl)-1,3-dioxoisoindolin-4-yl)oxy)acetamido)hexyl)-4-methyl-1,1-dioxido-3,4-dihydro-2H-benzo[b][1,4,5]oxathiazepin-2-yl)methyl)-4-methylphenyl)-3-(7-methoxy-1-methyl-1H-benzo[d][1,2,3]triazol-5-yl)propanoic acid]", "values": [{"measurement": "selectivity of degradation across the proteome", "setting": "OVCAR8 cells", "value": "clear degradation of KEAP1 and a few zinc finger proteins"}, {"measurement": "effect on CRBN", "setting": "CRBN", "value": "spared CRBN"}, {"measurement": "KEAP1 degradation in CRBN knockout cells", "setting": "KEAP1 [2]", "value": "not CRBN^−/− MM.1S cells"}, {"measurement": "KEAP1 degradation", "setting": "KEAP1 [2]", "value": "rapid degradation of KEAP1"}, {"measurement": "KEAP1 degradation in wildtype cells", "setting": "KEAP1 [2]", "value": "observed KEAP1 degradation"}]}, {"smiles": "COc1cc([C@@H](CC(=O)O)c2ccc(C)c(CN3C[C@@H](C)Oc4cc(CCCCCCNC(=O)COc5cc6c7c(cccc7c5)C(=O)N(C5CCC(=O)NC5=O)C6=O)ccc4S3(=O)=O)c2)cc2nnn(C)c12", "note": "(stereo partly drawn) [NJH-04–087, (3S)-3-(3-(((4R)-7-(6-(2-((2-(2,6-dioxopiperidin-3-yl)-1,3-dioxo-2,3-dihydro-1H-benzo[de]isoquinolin-5-yl)oxy)acetamido)hexyl)-4-methyl-1,1-dioxido-3,4-dihydro-2H-benzo[b][1,4,5]oxathiazepin-2-yl)methyl)-4-methylphenyl)-3-(7-methoxy-1-methyl-1H-benzo[d][1,2,3]triazol-5-yl)propanoic acid]", "values": [{"measurement": "selectivity of degradation across the proteome", "setting": "OVCAR8 cells", "value": "selective for inducing degradation of KEAP1 across the proteome and does not degrade any zinc finger proteins"}, {"measurement": "effect on CRBN", "setting": "CRBN", "value": "spared CRBN"}, {"measurement": "KEAP1 degradation in CRBN knockout cells", "setting": "KEAP1 [2]", "value": "not CRBN^−/− MM.1S cells"}, {"measurement": "KEAP1 degradation", "setting": "KEAP1 [2]", "value": "rapid degradation of KEAP1"}, {"measurement": "KEAP1 degradation in wildtype cells", "setting": "KEAP1 [2]", "value": "observed KEAP1 degradation"}]}, {"smiles": "COc1cc([C@@H](CC(=O)O)c2ccc(C)c(CN3C[C@@H](C)Oc4cc(CCCCCCNC(=O)COc5cc6c7c(cccc7c5)C(=O)N(C5CCC(=O)N(C)C5=O)C6=O)ccc4S3(=O)=O)c2)cc2nnn(C)c12", "note": "(stereo partly drawn) [NJH-04–202, (3S)-3-(7-methoxy-1-methyl-1H-benzo[d][1,2,3]triazol-5-yl)-3-(4-methyl-3-(((4R)-4-methyl-7-(6-(2-((2-(1-methyl-2,6-dioxopiperidin-3-yl)-1,3-dioxo-2,3-dihydro-1H-benzo[de]isoquinolin-5-yl)oxy)acetamido)hexyl)-1,1-dioxido-3,4-dihydro-2H-benzo[b][1,4,5]oxathiazepin-2-yl)methyl)phenyl)propanoic acid]", "values": [{"measurement": "KEAP1 degradation, negative control", "setting": "KEAP1 [2]; WT MM.1S cells, 4 h", "value": "did not induce KEAP1 degradation"}]}, {"smiles": "COc1cc([C@@H](CC(=O)O)c2ccc(C)c(CN3C[C@@H](C)Oc4cc(CCCCNC(=O)C[C@@H]5N=C(c6ccc(Cl)cc6)c6c(sc(C)c6C)-n6c(C)nnc65)ccc4S3(=O)=O)c2)cc2nnn(C)c12", "note": "[NJH-05–138, (S)-3-(3-(((R)-7-(4-(2-((S)-4-(4-chlorophenyl)-2,3,9-trimethyl-6H-thieno[3,2-f][1,2,4]triazolo[4,3-a][1,4]diazepin-6-yl)acetamido)butyl)-4-methyl-1,1-dioxido-3,4-dihydro-2H-benzo[b][1,4,5]oxathiazepin-2-yl)methyl)-4-methylphenyl)-3-(7-methoxy-1-methyl-1H-benzo[d][1,2,3]triazol-5-yl)propanoic acid]", "values": [{"measurement": "cellular degradation of BRD4, linker library", "setting": "BRD4; MM.1S cells", "value": "showed cellular degradation of BRD4 to a similar level to DGY-06–177-pk2"}]}, {"smiles": "COc1cc([C@@H](CC(=O)O)c2ccc(C)c(CN3C[C@@H](C)Oc4cc(CCCOCCNC(=O)C[C@@H]5N=C(c6ccc(Cl)cc6)c6c(sc(C)c6C)-n6c(C)nnc65)ccc4S3(=O)=O)c2)cc2nnn(C)c12", "note": "[NJH-05–141, (S)-3-(3-(((R)-7-(3-(2-(2-((S)-4-(4-chlorophenyl)-2,3,9-trimethyl-6H-thieno[3,2-f][1,2,4]triazolo[4,3-a][1,4]diazepin-6-yl)acetamido)ethoxy)propyl)-4-methyl-1,1-dioxido-3,4-dihydro-2H-benzo[b][1,4,5]oxathiazepin-2-yl)methyl)-4-methylphenyl)-3-(7-methoxy-1-methyl-1H-benzo[d][1,2,3]triazol-5-yl)propanoic acid]", "values": [{"measurement": "cellular degradation of BRD4, linker library", "setting": "BRD4; MM.1S cells", "value": "showed cellular degradation of BRD4 to a similar level to DGY-06–177-pk2"}]}, {"smiles": "CCOC(=O)C[C@@H](c1ccc(C)c(CN2C[C@@H](C)Oc3cc(CCCCCCNC(=O)C[C@@H]4N=C(c5ccc(Cl)cc5)c5c(sc(C)c5C)-n5c(C)nnc54)ccc3S2(=O)=O)c1)c1cc(OC)c2c(c1)nnn2C", "note": "[NJH-05–146, Ethyl (S)-3-(3-(((R)-7-(6-(2-((S)-4-(4-chlorophenyl)-2,3,9-trimethyl-6H-thieno[3,2-f][1,2,4]triazolo[4,3-a][1,4]diazepin-6-yl)acetamido)hexyl)-4-methyl-1,1-dioxido-3,4-dihydro-2H-benzo[b][1,4,5]oxathiazepin-2-yl)methyl)-4-methylphenyl)-3-(7-methoxy-1-methyl-1H-benzo[d][1,2,3]triazol-5-yl)propanoate]", "values": [{"measurement": "KEAP1 binding / engagement in TR-FRET Nrf2 peptide displacement assay", "setting": "KEAP1 [1]", "value": "did not bind KEAP1"}, {"measurement": "IC50", "setting": "MM.1S cells", "value": "> 10000", "unit": "nM"}, {"measurement": "activity at prolonged timepoints", "setting": "BRD4", "value": "inactive even at prolonged timepoints"}, {"measurement": "BRD4 degradation, negative control", "setting": "BRD4; MM.1S cells, 16-hour treatment at 0.1, 1, and 10 μM", "value": "did not result in degradation of BRD4"}]}]}
